Dynein cargo inh: blocks dynein driven cargo transport along microtubules. 3617.4 mouse cells, GR-EGFP nuclear translocation imaging; test concentration mostly 20 µM; stimulated with dexamethasone, 1 µM; stronger effect = lower value. z-score, hits read low. hit rate 0.47% among 220,000. AID 1381;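 active = plate z-score of nuclear minus cytoplasmic receptor signal below a set negative limit, without overly bright fluorescence or cell loss, cut at about -3.5 in these data, passing the limit was not always enough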;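 note: z-score of nuclear minus cytoplasmic ring GR-EGFP intensity difference per well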
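Also added: dexamethasone, 1.0 µM final. Medium: tet-free, stripped-serum medium. Detection: fixed, Hoechst-stained cells imaged at 10x for EGFP. Read-out: nuclear-to-cytoplasmic GR-EGFP distribution per well. Times: induction 48 h, compound 1 h, agonist 30 min.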
TNF necrop inh: inhibitors of TNF-alpha induced necroptosis in Jurkat FADD-/- cells; AID 463075; activation (protection from cell death), % at 10 µM; hit rate 0.068% among 220,000; Jurkat FADD-/- TNF necroptosis rescue, ATP luminescence, 24 h; 0 = TNF only, 100 = no-TNF cells;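 active = activation, meaning protection from cell death, of at least 50% relative to plate controls; inactive = activation below 50%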;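 note: necroptosis triggered by 40 ng/mL TNF-alpha added together with compound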
Beta2AR agonist: human beta-2 adrenergic receptor agonism by FAP; P07550; Am2.2-beta2AR cells, FAP receptor internalization, flow cytometry; response, % (test concentration not listed); hit rate 0.43% among 340,000; AID 504454;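 active = response above a set limit, near 3 SD of response in nonfluorescent compounds, cut at about 42% in these data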
Target sequence (P07550 whole entry, looked up): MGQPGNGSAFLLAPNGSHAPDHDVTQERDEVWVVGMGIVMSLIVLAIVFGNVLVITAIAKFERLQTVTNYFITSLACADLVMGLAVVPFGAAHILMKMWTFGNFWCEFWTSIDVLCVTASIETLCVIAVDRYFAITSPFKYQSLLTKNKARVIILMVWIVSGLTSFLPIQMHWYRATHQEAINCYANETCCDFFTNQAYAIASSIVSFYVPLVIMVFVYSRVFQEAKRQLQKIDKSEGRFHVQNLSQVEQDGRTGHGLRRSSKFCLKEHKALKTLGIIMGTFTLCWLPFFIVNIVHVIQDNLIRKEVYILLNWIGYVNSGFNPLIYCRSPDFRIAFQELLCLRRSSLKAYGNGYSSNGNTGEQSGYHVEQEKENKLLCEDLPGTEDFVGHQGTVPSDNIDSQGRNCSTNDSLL
MDM2 E3 inh: blocks human Mdm2 ubiquitin ligase activity; signal enhancement, % at 5 µM; cell-based MDM2 ubiquitination luciferase reporter, 2 h; 0 = plate control, 100 = twice control, blank-subtracted; hit rate 0.11% among 210,000;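 active = signal enhancement of 30% or more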;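 note: luminescence tracks abundance of the self-degrading MDM2-luciferase fusion protein; higher signal means inhibition of MDM2 E3 ligase activity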
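Material: Stable MDM2–luciferase fusion reporter cells | Amount: 2000 cells seeded into each well | Dosing: One concentration, 5 µM, with 0.2% DMSO | Incubation: 4 h cell settling then 2 h compound exposure, 37 °C | Measured by: Luciferase luminescence | Read-out basis: % enhancement relative to plate controls after blank subtraction | Benchmarks: Control and blank well means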
zVAD death inh: L929 zVAD cell death inhibition; L929 zVAD necroptosis rescue, ATP luminescence, 24 h; with zVAD 60 µM; viability rescue, % at 10 µM; hit rate 0.38% among 220,000; AID 1377;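 active = activation, scaled between plate controls, above about 75%, limit read from the data; inactive = activation under that limit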
Of the large screens only hits and unclear results are named; the others gave an inactive call. An excerpt weighted towards active compounds, which were near 0.97% of everything screened.

CC(C)C(=O)Nc1ncc(Cc2ccccc2Cl)s1	none
Cn1c(=O)cc(OCCCC(=O)Nc2ccccn2)c2ccccc21	zVAD death inh 89.0
O=C(c1ccccc1)c1c[nH]c(C(=O)C(Cl)(Cl)Cl)c1	none
CC1C/C(=C/c2ccccn2)C(=O)/C(=C/c2ccccn2)C1 (stereo unspecified)	Dynein cargo inh -5.8, MDM2 E3 inh 46
C=C1CC(COc2cc(=O)oc3ccccc23)(c2ccccc2)OC1=O (stereo unspecified)	Beta2AR agonist 72 (no result: Dynein cargo inh, TNF necrop inh, MDM2 E3 inh, zVAD death inh)
COCCNC(=O)/C(C#N)=C/c1cccc(/C=C(\C#N)C(=O)NCCOC)c1	MDM2 E3 inh 70
CCOC(=O)COc1ccc(/C=C2\NC(=S)N(CC)C2=O)cc1	Beta2AR agonist 66
CN1C/C(=C\c2ccc(N3CCOCC3)cc2)C(=O)/C(=C/c2ccc(N3CCOCC3)cc2)C1	none
Cc1cccc(Nc2nc(N)nc(CSC(=S)N3CCOCC3)n2)c1	none
C[C@@H](NCCCn1ccc(NC(=O)OCc2ccccc2)nc1=O)c1cccc2ccccc12	Beta2AR agonist 44 (no result: Dynein cargo inh, TNF necrop inh, MDM2 E3 inh, zVAD death inh)
CC[N+]1=C(C)C(C)(C)c2cc(C)ccc21	none
CC(C)(C)C1C/C(=C/c2ccccn2)C(=O)/C(=C/c2ccccn2)C1 (stereo unspecified)	Dynein cargo inh -4.9, Beta2AR agonist 85
Cc1cccc(C(=O)Nc2ccc(C(=O)/C=C/c3cccnc3)cc2)c1	Beta2AR agonist 80
O=C(O)Cn1cc(/C=N/Nc2ccc([N+](=O)[O-])cn2)c2ccccc21	none (no result: Dynein cargo inh, TNF necrop inh, MDM2 E3 inh, zVAD death inh)
Cc1ccc2[nH]c3nc(N/N=C/c4cccc(O)c4)nnc3c2c1	none (no result: Dynein cargo inh, TNF necrop inh, MDM2 E3 inh, zVAD death inh)
CC(N)=Nc1ccc([N+](=O)[O-])cc1	none
Cc1cccc(N2CCN(c3nc4ccccc4n4cnnc34)CC2)c1C	Beta2AR agonist 42
O=C(O)CCCCCN1C(=O)/C(=C/c2cn(-c3ccccc3)nc2-c2cccs2)SC1=S	none (no result: Dynein cargo inh, TNF necrop inh, MDM2 E3 inh, zVAD death inh)
CC(C)CCNC(=O)CCCOc1cc(=O)n(C)c2ccccc12	none
O=S(=O)(Nc1ccc2c(c1)nc1n2CCN(Cc2ccccc2)C1)c1ccccc1	none (no result: MDM2 E3 inh)
COCCNC(=O)/C(C#N)=C/c1ccc(O)cc1	none (no result: MDM2 E3 inh)
COc1ccc(C(=O)c2ccc(N3CCOCC3)c([N+](=O)[O-])c2)cc1	none
COc1ccc(C(=O)NCCSC2CCCCC2)cc1	MDM2 E3 inh 40.5
Cc1cc(=O)oc2cc(OC(C)C(=O)Nc3ccc(N4CCCCC4)cc3)ccc12 (stereo unspecified)	none (no result: Dynein cargo inh, TNF necrop inh, MDM2 E3 inh, zVAD death inh)
Cc1ccc(S(=O)(=O)N2CCOCC2)cc1C(=O)N1CCN(S(=O)(=O)c2cccs2)CC1	none (no result: MDM2 E3 inh)
COc1ccc(-c2nc(C)c(C(C)=O)n2O)cc1	MDM2 E3 inh 30
CC(C)c1ccc2[nH]c(O)c(N=NC(=O)c3ccc(CSc4nncn4C)cc3)c2c1	Beta2AR agonist 45
O=C(NNC(=O)c1ccco1)c1ccccc1	none
O=C1C2C3C=CC(C3)C2C(=O)N1CCCCCCN1C(=O)C2C3C=CC(C3)C2C1=O (stereo unspecified)	none
O=C(Nc1ncc(Cc2ccccc2)s1)c1cccs1	zVAD death inh 83
COc1ccccc1CNC(=O)/C=C/c1ccc(Br)o1	Beta2AR agonist 71
C/C(=N\Nc1nc(N)cc(Cl)n1)c1ccc(F)cc1	none
Cc1cc2c(=O)n(Cc3ccco3)c(SCC(=O)c3ccc(Cl)s3)nc2s1	Beta2AR agonist 52
Cc1ccnc(Sc2ccc([N+](=O)[O-])cc2[N+](=O)[O-])n1	Dynein cargo inh -4.8
CCOc1ccc(NC(=O)CSC2=NN3CCCC(=O)N=C3S2)cc1	none (no result: Dynein cargo inh, TNF necrop inh, MDM2 E3 inh, zVAD death inh)
Cc1ccc(C2CC(c3ccc(Cl)cc3)=NNC2=O)cc1 (stereo unspecified)	none (no result: MDM2 E3 inh)
COc1ccc(C/C(C)=N/NC(=S)Nc2ccc(Cl)cc2)cc1	Beta2AR agonist 58
COC(=O)C1=C(C)N(Cc2ccccc2)C(=NCc2cccc(Cl)c2)N[C@H]1c1cccc(F)c1	Beta2AR agonist 48.3 (no result: Dynein cargo inh, TNF necrop inh, MDM2 E3 inh, zVAD death inh)
Cc1ccc(N(C)S(=O)(=O)c2cccc(C(=O)OCC(=O)c3c(N)n(C)c(=O)n(C)c3=O)c2)cc1	none (no result: Dynein cargo inh, TNF necrop inh, MDM2 E3 inh, zVAD death inh)
COc1cccc(NC(=O)CN2C(=O)NC(C)(c3ccc(C)cc3)C2=O)c1 (stereo unspecified)	none (no result: Dynein cargo inh, TNF necrop inh, MDM2 E3 inh, zVAD death inh)
CC[C@@]1(C(=O)OC)N[C@H](CN(C)C(=O)COc2ccccc2)[C@@H]2C(=O)N(Cc3ccccc3)C(=O)[C@@H]21	none (no result: Dynein cargo inh, TNF necrop inh, MDM2 E3 inh, zVAD death inh)
Cc1nn(-c2ccccc2)c(Cl)c1/C=N/NC(=O)c1cccnc1	Beta2AR agonist 50.0
O=C1NN(c2ccc(Cl)c(Cl)c2)C(=O)/C1=C/c1cccc(OC(=O)c2cccs2)c1	Dynein cargo inh -3.78 (no result: Beta2AR agonist)
Cc1ccc(Cn2cnc3sc4c(c3c2=O)CCC4)c(C)c1	TNF necrop inh 92
Cc1ccc(C)c(C(=O)COc2ccc(C)nc2[N+](=O)[O-])c1	Dynein cargo inh -4.3
Cc1cc2ncn(C(=O)N3CCC(C)CC3)c2cc1C	MDM2 E3 inh 37.7
CC(C)c1ccc(NC(=O)C2CCN(C(=O)[C@@H]3Cc4ccccc4CN3)CC2)cc1	none (no result: Dynein cargo inh, TNF necrop inh, MDM2 E3 inh, zVAD death inh)
O=C(CCN1CCCCCC1)c1ccccc1	none
COc1ccc(Cl)cc1C(=O)Nn1c(-c2cccs2)nc2ccccc2c1=O	Beta2AR agonist 67.8
O=[N+]([O-])c1ccc(Cl)c(CN2CCC(O)CC2)c1	none
CN(C)c1ccc(/C=C2/NC(=O)NC2=O)cc1	none
CCOc1cc(/C=N/N=C(N)N)ccc1OCc1ccc(Cl)cc1	Beta2AR agonist 46
C=CCSc1nc2ccccc2n1C(=O)/C=C/c1ccc(OC)c(OC)c1	Dynein cargo inh -5.1
Cc1ccccc1N1CC(C(=O)Nc2ccncc2)CC1=O (stereo unspecified)	none (no result: Dynein cargo inh, TNF necrop inh, MDM2 E3 inh, zVAD death inh)
O=C(NNc1cccc(Cl)n1)C1CC1	none
O=C(Nc1ncc(Cc2ccccc2)s1)C1COc2ccccc2O1 (stereo unspecified)	TNF necrop inh 55
Cc1csc(NC(C)c2nc3cc(C(F)(F)F)ccc3n2CCOCCO)n1 (stereo unspecified)	none (no result: Dynein cargo inh, TNF necrop inh, MDM2 E3 inh, zVAD death inh)
Cc1ccc(/C=N/N2CCN(c3ccncc3S(=O)(=O)N3CCCCC3)CC2)cc1	none
CCNC(=O)c1cc2c(=O)n3cccc(C)c3nc2n(Cc2ccc(C)cc2)c1=N	Beta2AR agonist 51
O=C(OC(C(=O)Nc1ccc([N+](=O)[O-])cc1Br)c1ccccc1)c1ccccc1 (stereo unspecified)	TNF necrop inh 75.6
O=C(OCC(=O)N1CCc2ccccc21)c1ccccc1	none
CCCCc1ccc(NC(=S)NCc2cccc(OC)c2)cc1	none
